# Data published in ChEMBL document CHEMBL5058577, “EUbOPEN Chemogenomics Library 2 (Multiplex)” (2022).
# System: HEK-293T
# Assay: Multiplex assay against HEK293T
# Type: toxicity, cell-based
# Conditions: human
# Outline: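 Hoechst33342, BioTracker Green Microtubule Cytoskeleton Dye, MitoTracker Red and Annexin V Alexa Fluor 680 were added to live cells at seeding, and imaging on a CQ1 microscope at 37°C and 5% CO2 followed compound addition. Gating by CellPathfinder machine learning separated cells into Hoechst high-intensity objects or normal cells, then normal cells into healthy, pyknosed or fragmented nuclei, then pyknosed cells into mitotic or apoptotic. Per cents of healthy-nucleus cells are reported for the tubulin, mitochondrial-mass and membrane-permeability phenotypes.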
# [1] = 12 h, 1 µM, compound concentration 1 uM, replicate 1
# [2] = 12 h, 1 µM, compound concentration 1 uM, replicate 2
# [3] = 12 h, 10 µM, compound concentration 10 uM, replicate 1
# [4] = 12 h, 10 µM, compound concentration 10 uM, replicate 2
# [5] = 24 h, 1 µM, compound concentration 1 uM, replicate 1
# [6] = 24 h, 1 µM, compound concentration 1 uM, replicate 2
# [7] = 24 h, 10 µM, compound concentration 10 uM, replicate 1
# [8] = 24 h, 10 µM, compound concentration 10 uM, replicate 2
# [9] = 48 h, 1 µM, compound concentration 1 uM, replicate 1
# [10] = 48 h, 1 µM, compound concentration 1 uM, replicate 2
# [11] = 48 h, 10 µM, compound concentration 10 uM, replicate 1
# [12] = 48 h, 10 µM, compound concentration 10 uM, replicate 2
smiles,measurement,setting,value
"CCCn1c(=O)c2[nH]c(C3CCCC3)nc2n(CCC)c1=O [1,3-DIPROPYL-8-CYCLOPENTYLXANTHINE [DPCPX]]",Population Apoptotic (%),[1],35%
same,Population Fragmented Nuclei (%),[1],7%
same,Population Healthy Nuclei (%),[1],79%
same,Population Hoechst High Intensity Objects (%),[1],6%
same,Population Membrane Permeable-Phenotype (%),[1],0%
same,Population Mitochondria Different-Phenotype (%),[1],44%
same,Population Mitotic Cells (%),[1],64%
same,Population Normal (%),[1],93%
same,Population Pyknosed Nuclei (%),[1],12%
same,Population Tubulin-Different-Phenotype (%),[1],32%
same,Total Cell Count,[1],443
same,Population Apoptotic (%),[2],54%
same,Population Fragmented Nuclei (%),[2],3%
same,Population Healthy Nuclei (%),[2],81%
same,Population Hoechst High Intensity Objects (%),[2],3%
same,Population Mitochondria Different-Phenotype (%),[2],52%
same,Population Mitotic Cells (%),[2],45%
same,Population Normal (%),[2],96%
same,Population Pyknosed Nuclei (%),[2],14%
same,Population Tubulin-Different-Phenotype (%),[2],15%
same,Total Cell Count,[2],361
same,Population Apoptotic (%),[3],60%
same,Population Fragmented Nuclei (%),[3],12%
same,Population Healthy Nuclei (%),[3],68%
same,Population Hoechst High Intensity Objects (%),[3],5%
same,Population Membrane Permeable-Phenotype (%),[3],0%
same,Population Mitochondria Different-Phenotype (%),[3],58%
same,Population Mitotic Cells (%),[3],39%
same,Population Normal (%),[3],94%
same,Population Pyknosed Nuclei (%),[3],19%
same,Population Tubulin-Different-Phenotype (%),[3],51%
same,Total Cell Count,[3],295
same,Population Apoptotic (%),[4],54%
same,Population Fragmented Nuclei (%),[4],7%
same,Population Healthy Nuclei (%),[4],75%
same,Population Hoechst High Intensity Objects (%),[4],18%
same,Population Mitochondria Different-Phenotype (%),[4],68%
same,Population Mitotic Cells (%),[4],45%
same,Population Normal (%),[4],81%
same,Population Pyknosed Nuclei (%),[4],16%
same,Population Tubulin-Different-Phenotype (%),[4],45%
same,Total Cell Count,[4],337
same,Population Apoptotic (%),[5],26%
same,Population Fragmented Nuclei (%),[5],8%
same,Population Healthy Nuclei (%),[5],78%
same,Population Hoechst High Intensity Objects (%),[5],4%
same,Population Membrane Permeable-Phenotype (%),[5],1%
same,Population Mitochondria Different-Phenotype (%),[5],25%
same,Population Mitotic Cells (%),[5],73%
same,Population Normal (%),[5],95%
same,Population Pyknosed Nuclei (%),[5],13%
same,Population Tubulin-Different-Phenotype (%),[5],20%
same,Total Cell Count,[5],610
same,Population Apoptotic (%),[6],28%
same,Population Fragmented Nuclei (%),[6],7%
same,Population Healthy Nuclei (%),[6],82%
same,Population Hoechst High Intensity Objects (%),[6],3%
same,Population Membrane Permeable-Phenotype (%),[6],0%
same,Population Mitochondria Different-Phenotype (%),[6],45%
same,Population Mitotic Cells (%),[6],71%
same,Population Normal (%),[6],96%
same,Population Pyknosed Nuclei (%),[6],10%
same,Population Tubulin-Different-Phenotype (%),[6],19%
same,Total Cell Count,[6],403
same,Population Apoptotic (%),[7],50%
same,Population Fragmented Nuclei (%),[7],8%
same,Population Healthy Nuclei (%),[7],76%
same,Population Hoechst High Intensity Objects (%),[7],4%
same,Population Membrane Permeable-Phenotype (%),[7],0%
same,Population Mitochondria Different-Phenotype (%),[7],43%
same,Population Mitotic Cells (%),[7],50%
same,Population Normal (%),[7],95%
same,Population Pyknosed Nuclei (%),[7],14%
same,Population Tubulin-Different-Phenotype (%),[7],40%
same,Total Cell Count,[7],379
same,Population Apoptotic (%),[8],41%
same,Population Fragmented Nuclei (%),[8],7%
same,Population Healthy Nuclei (%),[8],79%
same,Population Hoechst High Intensity Objects (%),[8],15%
same,Population Mitochondria Different-Phenotype (%),[8],55%
same,Population Mitotic Cells (%),[8],58%
same,Population Normal (%),[8],84%
same,Population Pyknosed Nuclei (%),[8],13%
same,Population Tubulin-Different-Phenotype (%),[8],31%
same,Total Cell Count,[8],411
same,Population Apoptotic (%),[9],33%
same,Population Fragmented Nuclei (%),[9],11%
same,Population Healthy Nuclei (%),[9],81%
same,Population Hoechst High Intensity Objects (%),[9],1%
same,Population Membrane Permeable-Phenotype (%),[9],1%
same,Population Mitochondria Different-Phenotype (%),[9],17%
same,Population Mitotic Cells (%),[9],66%
same,Population Normal (%),[9],98%
same,Population Pyknosed Nuclei (%),[9],7%
same,Population Tubulin-Different-Phenotype (%),[9],17%
same,Total Cell Count,[9],957
same,Population Apoptotic (%),[10],39%
same,Population Fragmented Nuclei (%),[10],14%
same,Population Healthy Nuclei (%),[10],80%
same,Population Hoechst High Intensity Objects (%),[10],3%
same,Population Membrane Permeable-Phenotype (%),[10],0%
same,Population Mitochondria Different-Phenotype (%),[10],22%
same,Population Mitotic Cells (%),[10],60%
same,Population Normal (%),[10],96%
same,Population Pyknosed Nuclei (%),[10],5%
same,Population Tubulin-Different-Phenotype (%),[10],13%
same,Total Cell Count,[10],593
same,Population Apoptotic (%),[11],29%
same,Population Fragmented Nuclei (%),[11],14%
same,Population Healthy Nuclei (%),[11],76%
same,Population Hoechst High Intensity Objects (%),[11],3%
same,Population Membrane Permeable-Phenotype (%),[11],1%
same,Population Mitochondria Different-Phenotype (%),[11],37%
same,Population Mitotic Cells (%),[11],70%
same,Population Normal (%),[11],96%
same,Population Pyknosed Nuclei (%),[11],8%
same,Population Tubulin-Different-Phenotype (%),[11],30%
same,Total Cell Count,[11],511
same,Population Apoptotic (%),[12],45%
same,Population Healthy Nuclei (%),[12],75%
same,Population Hoechst High Intensity Objects (%),[12],7%
same,Population Membrane Permeable-Phenotype (%),[12],0%
same,Population Mitochondria Different-Phenotype (%),[12],36%
same,Population Mitotic Cells (%),[12],54%
same,Population Normal (%),[12],92%
same,Population Pyknosed Nuclei (%),[12],10%
same,Population Tubulin-Different-Phenotype (%),[12],23%
same,Total Cell Count,[12],516
Cc1ccccc1C(=O)Nc1ccc(C(=O)N2CCCC(N(C)C)c3ccccc32)cc1.Cl (configuration not stated),Population Apoptotic (%),[1],18%
same,Population Fragmented Nuclei (%),[1],6%
same,Population Healthy Nuclei (%),[1],80%
same,Population Hoechst High Intensity Objects (%),[1],8%
same,Population Membrane Permeable-Phenotype (%),[1],0%
same,Population Mitochondria Different-Phenotype (%),[1],51%
same,Population Mitotic Cells (%),[1],81%
same,Population Normal (%),[1],91%
same,Population Pyknosed Nuclei (%),[1],12%
same,Population Tubulin-Different-Phenotype (%),[1],33%
same,Total Cell Count,[1],519
same,Population Apoptotic (%),[2],53%
same,Population Fragmented Nuclei (%),[2],5%
same,Population Healthy Nuclei (%),[2],79%
same,Population Hoechst High Intensity Objects (%),[2],6%
same,Population Mitochondria Different-Phenotype (%),[2],72%
same,Population Mitotic Cells (%),[2],46%
same,Population Normal (%),[2],93%
same,Population Pyknosed Nuclei (%),[2],14%
same,Population Tubulin-Different-Phenotype (%),[2],29%
same,Total Cell Count,[2],412
same,Population Apoptotic (%),[3],53%
same,Population Fragmented Nuclei (%),[3],6%
same,Population Healthy Nuclei (%),[3],70%
same,Population Hoechst High Intensity Objects (%),[3],8%
same,Population Membrane Permeable-Phenotype (%),[3],0%
same,Population Mitochondria Different-Phenotype (%),[3],74%
same,Population Mitotic Cells (%),[3],46%
same,Population Normal (%),[3],91%
same,Population Pyknosed Nuclei (%),[3],22%
same,Population Tubulin-Different-Phenotype (%),[3],60%
same,Total Cell Count,[3],233
same,Population Apoptotic (%),[4],64%
same,Population Fragmented Nuclei (%),[4],8%
same,Population Healthy Nuclei (%),[4],72%
same,Population Hoechst High Intensity Objects (%),[4],15%
same,Population Mitochondria Different-Phenotype (%),[4],82%
same,Population Mitotic Cells (%),[4],35%
same,Population Normal (%),[4],84%
same,Population Pyknosed Nuclei (%),[4],18%
same,Population Tubulin-Different-Phenotype (%),[4],61%
same,Total Cell Count,[4],285
same,Population Apoptotic (%),[5],31%
same,Population Fragmented Nuclei (%),[5],11%
same,Population Healthy Nuclei (%),[5],79%
same,Population Hoechst High Intensity Objects (%),[5],5%
same,Population Membrane Permeable-Phenotype (%),[5],0%
same,Population Mitochondria Different-Phenotype (%),[5],28%
same,Population Mitotic Cells (%),[5],68%
same,Population Normal (%),[5],94%
same,Population Pyknosed Nuclei (%),[5],8%
same,Population Tubulin-Different-Phenotype (%),[5],17%
same,Total Cell Count,[5],727
same,Population Apoptotic (%),[6],30%
same,Population Fragmented Nuclei (%),[6],5%
same,Population Healthy Nuclei (%),[6],83%
same,Population Hoechst High Intensity Objects (%),[6],4%
same,Population Mitochondria Different-Phenotype (%),[6],52%
same,Population Mitotic Cells (%),[6],69%
same,Population Normal (%),[6],95%
same,Population Pyknosed Nuclei (%),[6],11%
same,Population Tubulin-Different-Phenotype (%),[6],19%
same,Total Cell Count,[6],567
same,Population Apoptotic (%),[7],41%
same,Population Fragmented Nuclei (%),[7],8%
same,Population Healthy Nuclei (%),[7],70%
same,Population Hoechst High Intensity Objects (%),[7],7%
same,Population Membrane Permeable-Phenotype (%),[7],0%
same,Population Mitochondria Different-Phenotype (%),[7],71%
same,Population Mitotic Cells (%),[7],58%
same,Population Normal (%),[7],92%
same,Population Pyknosed Nuclei (%),[7],21%
same,Population Tubulin-Different-Phenotype (%),[7],46%
same,Total Cell Count,[7],268
same,Population Apoptotic (%),[8],44%
same,Population Fragmented Nuclei (%),[8],7%
same,Population Healthy Nuclei (%),[8],73%
same,Population Hoechst High Intensity Objects (%),[8],14%
same,Population Mitochondria Different-Phenotype (%),[8],83%
same,Population Mitotic Cells (%),[8],55%
same,Population Normal (%),[8],85%
same,Population Pyknosed Nuclei (%),[8],18%
same,Total Cell Count,[8],285
same,Population Apoptotic (%),[9],13%
same,Population Fragmented Nuclei (%),[9],13%
same,Population Healthy Nuclei (%),[9],78%
same,Population Hoechst High Intensity Objects (%),[9],2%
same,Population Membrane Permeable-Phenotype (%),[9],1%
same,Population Mitochondria Different-Phenotype (%),[9],24%
same,Population Mitotic Cells (%),[9],86%
same,Population Normal (%),[9],97%
same,Population Pyknosed Nuclei (%),[9],8%
same,Population Tubulin-Different-Phenotype (%),[9],17%
same,Total Cell Count,[9],1095
same,Population Apoptotic (%),[10],34%
same,Population Fragmented Nuclei (%),[10],10%
same,Population Healthy Nuclei (%),[10],82%
same,Population Hoechst High Intensity Objects (%),[10],4%
same,Population Membrane Permeable-Phenotype (%),[10],0%
same,Population Mitochondria Different-Phenotype (%),[10],30%
same,Population Mitotic Cells (%),[10],65%
same,Population Normal (%),[10],95%
same,Population Pyknosed Nuclei (%),[10],6%
same,Population Tubulin-Different-Phenotype (%),[10],14%
same,Total Cell Count,[10],722
same,Population Apoptotic (%),[11],55%
same,Population Fragmented Nuclei (%),[11],10%
same,Population Healthy Nuclei (%),[11],69%
same,Population Hoechst High Intensity Objects (%),[11],6%
same,Population Membrane Permeable-Phenotype (%),[11],0%
same,Population Mitochondria Different-Phenotype (%),[11],69%
same,Population Mitotic Cells (%),[11],44%
same,Population Normal (%),[11],93%
same,Population Pyknosed Nuclei (%),[11],20%
same,Population Tubulin-Different-Phenotype (%),[11],49%
same,Total Cell Count,[11],283
same,Population Apoptotic (%),[12],63%
same,Population Fragmented Nuclei (%),[12],9%
same,Population Healthy Nuclei (%),[12],77%
same,Population Mitochondria Different-Phenotype (%),[12],72%
same,Population Mitotic Cells (%),[12],36%
same,Population Pyknosed Nuclei (%),[12],12%
same,Population Tubulin-Different-Phenotype (%),[12],41%
same,Total Cell Count,[12],314
